Source: PMC3034256 (Chemistry & biology, 2011)

Experiments:
SHP1 = SHP1 (Homo sapiens, UniProt P29350); experiment: PTP-catalyzed pNPP hydrolysis, SHP1; type: biochemical
Outline: (§1)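 pNPP hydrolysis was run at 25 °C in 50 mM 3,3-dimethylglutarate, pH 7.0, 1 mM EDTA, ionic strength 0.15 M (NaCl). pNPP was fixed at each enzyme's experimentally determined Km, and reactions were started with enzyme. They were quenched with NaOH and corrected with no-enzyme controls. p-Nitrophenol was read at 405 nm. IC50 was fitted from AI/A0 = IC50/(IC50+[I]).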

Lyp = molecular target: T1, Lyp (Homo sapiens, UniProt Q9Y2R2); experiment: PTP-catalyzed pNPP hydrolysis, Lyp; type: biochemical
T1 sequence (Q9Y2R2 1-807): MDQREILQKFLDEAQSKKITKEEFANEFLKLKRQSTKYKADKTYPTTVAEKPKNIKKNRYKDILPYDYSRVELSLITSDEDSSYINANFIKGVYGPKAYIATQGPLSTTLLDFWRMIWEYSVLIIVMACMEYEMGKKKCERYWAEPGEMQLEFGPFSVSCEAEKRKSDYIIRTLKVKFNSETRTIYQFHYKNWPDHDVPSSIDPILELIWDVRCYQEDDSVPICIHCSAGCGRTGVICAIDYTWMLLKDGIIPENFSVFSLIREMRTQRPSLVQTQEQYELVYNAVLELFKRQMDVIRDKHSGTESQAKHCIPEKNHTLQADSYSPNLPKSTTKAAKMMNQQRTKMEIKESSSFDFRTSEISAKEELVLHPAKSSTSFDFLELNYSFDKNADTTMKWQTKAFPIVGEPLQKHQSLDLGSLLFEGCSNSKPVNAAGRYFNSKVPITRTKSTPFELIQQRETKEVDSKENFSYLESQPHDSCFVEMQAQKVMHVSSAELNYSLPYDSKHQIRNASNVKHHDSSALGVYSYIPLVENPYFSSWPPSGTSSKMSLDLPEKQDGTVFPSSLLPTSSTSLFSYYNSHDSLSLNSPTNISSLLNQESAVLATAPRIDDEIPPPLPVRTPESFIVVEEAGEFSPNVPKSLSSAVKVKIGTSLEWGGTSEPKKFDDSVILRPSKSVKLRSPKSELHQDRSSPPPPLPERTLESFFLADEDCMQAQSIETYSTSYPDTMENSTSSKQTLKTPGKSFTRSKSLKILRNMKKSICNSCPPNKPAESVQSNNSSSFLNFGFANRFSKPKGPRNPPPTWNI
Outline: as §1

Cdc14A = molecular target: T2, Cdc14A (Homo sapiens, UniProt Q9UNH5); experiment: PTP-catalyzed pNPP hydrolysis, Cdc14A; type: biochemical
T2 sequence (Q9UNH5 1-594): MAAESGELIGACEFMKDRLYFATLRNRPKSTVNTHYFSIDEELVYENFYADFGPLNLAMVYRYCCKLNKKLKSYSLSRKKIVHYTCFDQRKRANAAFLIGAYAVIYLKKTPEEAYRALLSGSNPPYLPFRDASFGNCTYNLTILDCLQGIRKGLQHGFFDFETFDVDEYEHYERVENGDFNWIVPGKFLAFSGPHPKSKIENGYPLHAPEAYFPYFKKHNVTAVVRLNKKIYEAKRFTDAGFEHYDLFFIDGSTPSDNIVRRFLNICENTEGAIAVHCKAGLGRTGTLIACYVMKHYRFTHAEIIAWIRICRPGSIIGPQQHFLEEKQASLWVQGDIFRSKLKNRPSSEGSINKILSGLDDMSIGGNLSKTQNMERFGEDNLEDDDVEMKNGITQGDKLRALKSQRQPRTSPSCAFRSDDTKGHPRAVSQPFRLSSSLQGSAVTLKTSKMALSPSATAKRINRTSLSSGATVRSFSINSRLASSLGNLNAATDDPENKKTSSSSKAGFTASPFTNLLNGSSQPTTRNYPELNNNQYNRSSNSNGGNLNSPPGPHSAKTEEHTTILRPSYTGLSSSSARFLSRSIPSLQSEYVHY
Outline: as §1

panel of PTPs = experiment: Screen against a panel of PTPs at 10 µM; type: biochemical; details: 10 µM compound, pNPP, pH 7, 25 °C
Jurkat T cells = experiment: TCR-mediated ERK1/2 activation in Jurkat T cells; type: cell-based; details: 2 h pretreatment (2 µM), 10 µg/mL anti-CD3
[1] = tested on: macrophage progenitor cells expressing MIEG3, wild-type SHP2, or SHP2/E76K; experiment: GM-CSF induced ERK1/2 activation in macrophage progenitors; type: cell-based; details: 2 µM for 2 hours, GM-CSF 50 ng/mL for 60 minutes
Outline: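 Bone marrow low-density mononuclear cells were transduced (empty vector, wild-type SHP2 or SHP2/E76K), EGFP-sorted and grown 5 days in M-CSF 100 ng/mL to give macrophage progenitors. These were serum- and growth factor-starved 16 h, pretreated 2 h with DMSO or 2 µM test compound, then left unstimulated or given GM-CSF 50 ng/mL for 60 min. Extracts were immunoblotted for phospho-ERK1/2 and total ERK1/2.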

[2] = tested on: SHP2/E76K-expressing hematopoietic progenitors; type: cell-based; details: 2 µM for 24 hours, GM-CSF 1 ng/mL, [3H] thymidine
Outline: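 Transduced, EGFP-sorted bone marrow low-density mononuclear cells (empty vector, wild-type SHP2 or SHP2/E76K) were serum- and growth factor-starved for 6 h. They were then cultured in complete medium with GM-CSF 1 ng/mL, with DMSO or 2 µM test compound, for 24 h. Cells were pulsed with [3H]thymidine to measure proliferation. Two independent experiments, cultures in triplicate.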

[3] = tested on: transduced bone marrow LDMNCs (MIEG3, wild-type SHP2, SHP2/E76K); experiment: Methylcellulose colony assay, GM-CSF-stimulated monocytic differentiation; type: cell-based; details: 2 µM, GM-CSF 1 ng/mL, 7 days, all cell types
Outline: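 Transduced, EGFP-sorted bone marrow low-density mononuclear cells were plated at 8000 cells/mL in 0.9% methylcellulose medium (IMDM, 2 mM glutamine, 80 µM β-mercaptoethanol, 30% FBS) with GM-CSF 1 ng/mL, ± 2 µM test compound. Cultures were kept at 37 °C, 5% CO2 for 7 days. Total colonies and CFU-GM vs CFU-M morphology were scored by light microscopy; n=2.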

PP2A = details: biochemical assays; cited from earlier work

SHP1, sequence (P29350 whole entry): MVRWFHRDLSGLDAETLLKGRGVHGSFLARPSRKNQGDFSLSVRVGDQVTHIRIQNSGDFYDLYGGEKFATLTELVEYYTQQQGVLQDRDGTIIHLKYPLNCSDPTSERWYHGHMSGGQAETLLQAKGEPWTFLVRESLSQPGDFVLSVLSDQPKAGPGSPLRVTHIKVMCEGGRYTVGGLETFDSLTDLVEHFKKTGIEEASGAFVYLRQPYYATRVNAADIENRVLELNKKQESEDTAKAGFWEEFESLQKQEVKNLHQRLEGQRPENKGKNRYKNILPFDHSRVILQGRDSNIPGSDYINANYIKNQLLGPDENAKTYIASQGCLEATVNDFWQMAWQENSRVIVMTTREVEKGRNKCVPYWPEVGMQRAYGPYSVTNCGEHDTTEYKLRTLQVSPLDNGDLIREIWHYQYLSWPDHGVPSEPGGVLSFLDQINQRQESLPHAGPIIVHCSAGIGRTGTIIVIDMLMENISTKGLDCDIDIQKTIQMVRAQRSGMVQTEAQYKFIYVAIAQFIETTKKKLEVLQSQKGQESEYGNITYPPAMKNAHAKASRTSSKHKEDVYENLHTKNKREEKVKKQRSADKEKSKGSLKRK

`C=C/C(=C/C(=O)C[C@H](C)C[C@@H](C)CC[C@H](O)[C@H](C)C(=O)C[C@@H](O)[C@H](C)[C@@H](C)OC(=O)C[C@@H](O)C1=C(C)C(=O)OC1=O)CC` [TTN, tautomycetin] showed an IC50 (SHP1) of 14.6 ± 1.1 µM, an IC50 (Lyp) of 20 ± 2 µM and an IC50 (Cdc14A) greater than 50 µM. For the same compound, the “inhibition of the rest of the PTP panel (other than SHP2)” value (panel of PTPs) was less than 30%, the “effect on TCR-mediated ERK1/2 activation” value (Jurkat T cells) was “strongly reduced” and the “effect on ERK1/2 hyperactivation in SHP2/E76K-expressing cells” value [1] was “effectively inhibited”. The “effect on GM-CSF induced ERK1/2 activation” value [1] was “abrogated”, the “effect on proliferation of SHP2/E76K-expressing progenitors” value [2] was “effectively reduced” and the “effect on development of CFU-M” value [3] was “reduced in all cells types”. The “inhibition of PP2A” value (PP2A) was “low nM range”.
